Laboratory results reported in publication PMC2900601 (Cell, 2009).
Where a chain is given by its changes, count along the chain named. Read-outs that look alike come from different tables or passages of the source. Where no end group is shown, it is not given here. [ ]: non-standard residue; d: D form. pT = C[C@@H](OP(=O)(O)O)[C@H](N)C(=O)O; pS = N[C@@H](COP(=O)(O)O)C(=O)O

Assays:
[1] = target: Schizosaccharomyces pombe Nbs1 N-terminal FHA/BRCT-repeat fragment (1-324) (Schizosaccharomyces pombe) (UniProt O43070); assay: ITC
[2] = target: human Nbs1 N-terminal FHA/BRCT-repeat fragment (1-382) (human) (UniProt O60934); assay: ITC
[3] = target: T1, human Nbs1 (hNbs1) FHA/BRCT fragment (1-382) (Homo sapiens, UniProt O60934); assay: ITC of phosphopeptides with wild-type hNbs1 N-terminal fragment; format: binding
T1 sequence (O60934 1-382): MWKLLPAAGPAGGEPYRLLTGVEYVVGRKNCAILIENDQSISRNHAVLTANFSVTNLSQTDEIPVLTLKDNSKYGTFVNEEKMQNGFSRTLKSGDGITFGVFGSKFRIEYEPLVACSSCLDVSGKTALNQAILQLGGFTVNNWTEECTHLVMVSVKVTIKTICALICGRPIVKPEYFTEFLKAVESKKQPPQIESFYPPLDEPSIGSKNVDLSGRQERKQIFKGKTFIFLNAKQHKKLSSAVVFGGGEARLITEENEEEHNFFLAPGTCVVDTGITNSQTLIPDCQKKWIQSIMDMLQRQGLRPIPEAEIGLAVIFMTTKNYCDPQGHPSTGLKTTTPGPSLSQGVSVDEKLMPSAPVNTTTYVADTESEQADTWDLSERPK

[4] = target: T2, spNbs1 FHA/BRCT2 region (1-324) (Schizosaccharomyces pombe, UniProt O43070); assay: ITC of phosphopeptides with wild-type spNbs1 N-terminal fragment; format: binding
T2 sequence (O43070 1-324): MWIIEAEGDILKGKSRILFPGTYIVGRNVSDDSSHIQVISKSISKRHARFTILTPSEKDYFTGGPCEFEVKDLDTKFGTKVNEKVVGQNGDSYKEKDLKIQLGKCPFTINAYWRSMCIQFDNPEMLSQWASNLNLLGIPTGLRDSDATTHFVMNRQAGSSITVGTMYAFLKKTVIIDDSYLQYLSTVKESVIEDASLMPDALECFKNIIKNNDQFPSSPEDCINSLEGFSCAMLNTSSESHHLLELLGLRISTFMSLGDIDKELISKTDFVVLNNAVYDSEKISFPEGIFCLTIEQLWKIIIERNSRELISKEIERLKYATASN
Outline: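 Purified recombinant […] N-terminal fragment of S. pombe Nbs1 titrated by ITC with the same Mdc1 phosphothreonine peptide used for the human protein. An unphosphorylated peptide of identical sequence was also tested. Affinity was derived from the titration.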

[5] = target: T3, human Nbs1 N-terminal FHA/BRCT-repeat fragment (1-382) (human, UniProt O60934 1-382); assay: ITC
T3 sequence: T1 sequence (O60934 1-382)

hNbs1 (1-382) R28A = target: T4, hNbs1 (1-382) R28A (human, UniProt O60934 1-382, R28A); assay: ITC
T4 sequence: T1 sequence (O60934 1-382) with R28A

hNbs1 (1-382) S42A = target: T5, hNbs1 (1-382) S42A (human, UniProt O60934 1-382, S42A); assay: ITC
T5 sequence: T1 sequence (O60934 1-382) with S42A

hNbs1 (1-382) K160M = target: T6, hNbs1 (1-382) K160M (human, UniProt O60934 1-382, K160M); assay: ITC
T6 sequence: T1 sequence (O60934 1-382) with K160M

spNbs1 (1-324) R27A = target: T7, spNbs1 (1-324) R27A (Schizosaccharomyces pombe, UniProt O43070 1-324, R27A); assay: ITC
T7 sequence: T2 sequence (O43070 1-324) with R27A

## Ctp1 peptide containing singly phosphorylated Thr-78
[1]
  Kd: 200 nM

## Ctp1 Site 1 di-phosphorylated peptide (pSer-77/pThr-79)
[1]
  fold weaker binding than the di-phosphorylated Site 2 peptide: 30 fold

## Ctp1 Site 2 peptide phosphorylated only on pThr-89
[1]
  fold weaker binding than the di-phosphorylated Site 2 peptide: 10 fold

## Mdc1 SDpTD mono-phosphorylated peptide
[2]
  fold reduced affinity against the di-phosphorylated Mdc1 peptide: 17 fold

## Ctp1 Site 2 di-phosphorylated peptide (pSer-87 and pThr-89)
[1]
  Kd: 50 nM

## Ctp1 Site 1 peptide phosphorylated only on pThr-79
[1]
  fold weaker binding than the di-phosphorylated Site 1 peptide: 8 fold

## pSDTD: Mdc1 peptide of the same sequence in which the threonine was not phosphorylated (GFID[pS]DTDAEEE)
[3]
  binding to hNbs1 (in words): neither spNbs1 nor hNbs1 bound
[3]; listed as mono-phosphorylated pSDTD
  binding to hNbs1 (in words): lack of hNbs1 interactions
[4]
  binding to spNbs1 (in words): neither spNbs1 nor hNbs1 bound

## Mdc1 pSDpTD motif di-phosphorylated peptide (Mdc1 residues 325-336) (from UniProt Q14676 325-336)
[1]
  Kd: 500 nM
[2]
  Kd: 1000 nM
  stoichiometry N: > 1

## FID[pS]D[pT]DVEEE [di-phosphorylated peptide with a core consensus of all six Mdc1 motifs (FIDpSDpTDVEEE)]
[5]
  stoichiometry N: > 1
hNbs1 (1-382) R28A
  fold reduction of stoichiometry against wild-type hNbs1: ~2 fold
hNbs1 (1-382) S42A
  fold reduction of stoichiometry against wild-type hNbs1: ~2 fold
hNbs1 (1-382) K160M
  fold reduction of stoichiometry against wild-type hNbs1: ~2 fold

## GFID[pS]D[pT]DAEEE [Mdc1 pSDpTD motif di-phosphorylated peptide (Mdc1 residues 325-336)]
spNbs1 (1-324) R27A
  fold reduction of apparent binding affinity against wild-type spNbs1: ~100 fold
